Experimental data as given in ChEMBL document CHEMBL1149671, “Enantiopure five-membered cyclicdiamine derivatives as potent and selective inhibitors of factor Xa. Improving in vitro metabolic stability via core modifications” (Bioorg Med Chem Lett, 2007).

What was measured:
Coagulation factor X = Coagulation factor X (Homo sapiens, UniProt P00742); experiment: Inhibition of human factor 10a
[1] = Cytotoxicity against HEK cells; format: cell-based; conditions: Homo sapiens, HEK293
Liver microsomes = experiment: Metabolic stability in human liver microsomes assessed as microsomal intrinsic clearance rate; format: ADME, Microsome
Procedure, shortened: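 Human liver microsomes, 10-min incubation. Metabolic stability given as % compound remaining. Microsomal intrinsic clearance rate (nmol/min/mg) is based on the % remaining after 10 min.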

Prothrombin = Prothrombin (Homo sapiens, UniProt P00734); experiment: Inhibition of human thrombin
[2] = Inhibition of human chymotrypsin
[3] = molecular target: Vitamin K-dependent protein C (Homo sapiens, UniProt P04070); experiment: Inhibition of human activated protein C
Sequence of Vitamin K-dependent protein C (P04070 43-197 limits assumed): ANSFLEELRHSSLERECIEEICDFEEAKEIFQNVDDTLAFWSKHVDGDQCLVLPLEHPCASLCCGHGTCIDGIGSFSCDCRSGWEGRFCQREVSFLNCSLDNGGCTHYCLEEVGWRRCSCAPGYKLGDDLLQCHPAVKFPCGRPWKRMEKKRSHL
Sequence of Vitamin K-dependent protein C (P04070 212-461 limits assumed): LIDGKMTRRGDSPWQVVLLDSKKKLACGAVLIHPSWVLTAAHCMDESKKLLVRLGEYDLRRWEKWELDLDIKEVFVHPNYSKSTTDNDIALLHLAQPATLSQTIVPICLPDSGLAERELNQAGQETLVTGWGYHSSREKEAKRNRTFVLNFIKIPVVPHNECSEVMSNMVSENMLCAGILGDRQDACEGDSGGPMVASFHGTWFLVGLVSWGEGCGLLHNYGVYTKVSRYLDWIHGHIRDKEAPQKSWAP

[4] = molecular target: Urokinase-type plasminogen activator (Homo sapiens, UniProt P00749); experiment: Inhibition of human urokinase
Trypsin = Trypsin (Homo sapiens, UniProt P07477+P07478+P35030); experiment: Inhibition of human trypsin; format: protein assay
[5] = Clearance in dog at 0.5 mg/kg, iv; format: ADME, organism-based, Canis lupus familiaris; set-up: dose 0.5 mg/kg, route intravenous; conditions: in vivo
Procedure, shortened: (§1)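 Dogs. Intravenous dose 0.5 mg/kg, used for clearance (L/kg/h), steady-state volume of distribution (L/kg) and iv half-life.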

[6] = Half life in dog at 0.5 mg/kg, iv; format: ADME, organism-based, Canis lupus familiaris; set-up: dose 0.5 mg/kg, route intravenous; conditions: in vivo; procedure, shortened: as §1
[7] = Half life in dog at 0.2 mg/kg, po; format: ADME, organism-based, Canis lupus familiaris; set-up: dose 0.2 mg/kg, route oral; conditions: in vivo
[8] = Bioavailability in dog at 0.2 mg/kg, po; format: ADME, organism-based, Canis lupus familiaris; conditions: in vivo; procedure, shortened: as §1
Coagulation factor XI = Coagulation factor XI (Homo sapiens, UniProt P03951); experiment: Inhibition of human factor 11a
Sequence of Coagulation factor XI (P03951 19-387 limits assumed): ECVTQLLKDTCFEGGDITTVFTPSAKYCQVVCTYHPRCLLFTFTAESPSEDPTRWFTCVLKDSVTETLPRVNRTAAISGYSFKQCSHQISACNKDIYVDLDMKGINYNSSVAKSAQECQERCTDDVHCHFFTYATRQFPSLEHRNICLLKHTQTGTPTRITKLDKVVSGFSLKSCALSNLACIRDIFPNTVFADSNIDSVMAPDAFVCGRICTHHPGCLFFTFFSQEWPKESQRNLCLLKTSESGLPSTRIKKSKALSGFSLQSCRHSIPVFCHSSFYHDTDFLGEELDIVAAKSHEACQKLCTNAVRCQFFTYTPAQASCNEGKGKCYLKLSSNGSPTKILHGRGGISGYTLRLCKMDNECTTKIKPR
Sequence of Coagulation factor XI (P03951 388-625 limits assumed): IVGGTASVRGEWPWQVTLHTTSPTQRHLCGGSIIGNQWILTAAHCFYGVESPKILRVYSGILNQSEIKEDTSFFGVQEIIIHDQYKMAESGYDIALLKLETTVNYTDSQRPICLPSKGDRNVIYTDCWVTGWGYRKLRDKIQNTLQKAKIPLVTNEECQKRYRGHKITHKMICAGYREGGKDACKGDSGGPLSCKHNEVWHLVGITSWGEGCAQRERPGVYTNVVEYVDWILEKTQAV

[9] = Volume of distribution at steady state in dog at 0.5 mg/kg, iv; format: ADME, organism-based, Canis lupus familiaris; set-up: dose 0.5 mg/kg, route intravenous; conditions: in vivo, read-out: Vdss; procedure, shortened: as §1
Plasminogen = Plasminogen (Homo sapiens, UniProt P00747); experiment: Inhibition of human Plasmin
Sequence of Plasminogen (P00747 97-580 limits assumed): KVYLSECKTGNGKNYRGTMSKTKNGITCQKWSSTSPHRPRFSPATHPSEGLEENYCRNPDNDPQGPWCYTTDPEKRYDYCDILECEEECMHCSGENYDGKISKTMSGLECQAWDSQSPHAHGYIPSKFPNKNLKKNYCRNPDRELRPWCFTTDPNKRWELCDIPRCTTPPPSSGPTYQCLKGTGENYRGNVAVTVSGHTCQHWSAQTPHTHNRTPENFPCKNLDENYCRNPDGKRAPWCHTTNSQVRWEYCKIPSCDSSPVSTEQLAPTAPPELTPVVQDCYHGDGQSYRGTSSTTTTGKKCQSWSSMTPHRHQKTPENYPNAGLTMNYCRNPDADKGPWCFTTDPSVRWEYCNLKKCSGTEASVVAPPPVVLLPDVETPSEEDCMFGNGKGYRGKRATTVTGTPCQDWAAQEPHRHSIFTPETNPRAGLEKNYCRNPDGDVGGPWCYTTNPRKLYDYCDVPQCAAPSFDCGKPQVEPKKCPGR
Sequence of Plasminogen (P00747 581-810 limits assumed): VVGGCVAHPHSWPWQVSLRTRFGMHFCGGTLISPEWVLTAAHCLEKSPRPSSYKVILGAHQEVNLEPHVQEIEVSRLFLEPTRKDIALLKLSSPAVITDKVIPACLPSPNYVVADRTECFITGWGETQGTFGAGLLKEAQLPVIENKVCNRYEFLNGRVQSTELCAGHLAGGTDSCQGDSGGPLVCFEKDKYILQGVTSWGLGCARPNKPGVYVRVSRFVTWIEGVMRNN

[10] = molecular target: Tissue-type plasminogen activator (Homo sapiens, UniProt P00750); experiment: Inhibition of human tissue plasminogen activator
Sequence of Tissue-type plasminogen activator (P00750 whole entry): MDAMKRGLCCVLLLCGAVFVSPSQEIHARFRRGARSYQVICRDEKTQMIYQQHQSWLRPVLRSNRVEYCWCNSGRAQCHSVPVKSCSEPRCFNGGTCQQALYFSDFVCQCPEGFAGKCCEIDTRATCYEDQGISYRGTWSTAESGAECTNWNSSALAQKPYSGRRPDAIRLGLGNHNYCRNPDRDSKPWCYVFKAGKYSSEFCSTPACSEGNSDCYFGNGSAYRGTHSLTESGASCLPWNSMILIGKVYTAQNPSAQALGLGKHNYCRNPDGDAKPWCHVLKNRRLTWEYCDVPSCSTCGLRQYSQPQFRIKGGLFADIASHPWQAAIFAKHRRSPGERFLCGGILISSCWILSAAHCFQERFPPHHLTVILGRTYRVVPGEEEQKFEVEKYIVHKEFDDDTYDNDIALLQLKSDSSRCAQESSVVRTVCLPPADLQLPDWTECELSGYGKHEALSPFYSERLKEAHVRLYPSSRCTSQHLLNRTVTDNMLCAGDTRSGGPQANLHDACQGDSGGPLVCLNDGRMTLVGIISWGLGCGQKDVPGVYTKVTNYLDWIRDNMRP

Coagulation factor VII = molecular target: T1, Coagulation factor VII (Homo sapiens, UniProt P08709); experiment: Inhibition of human factor 7a
T1 sequence (P08709 whole entry): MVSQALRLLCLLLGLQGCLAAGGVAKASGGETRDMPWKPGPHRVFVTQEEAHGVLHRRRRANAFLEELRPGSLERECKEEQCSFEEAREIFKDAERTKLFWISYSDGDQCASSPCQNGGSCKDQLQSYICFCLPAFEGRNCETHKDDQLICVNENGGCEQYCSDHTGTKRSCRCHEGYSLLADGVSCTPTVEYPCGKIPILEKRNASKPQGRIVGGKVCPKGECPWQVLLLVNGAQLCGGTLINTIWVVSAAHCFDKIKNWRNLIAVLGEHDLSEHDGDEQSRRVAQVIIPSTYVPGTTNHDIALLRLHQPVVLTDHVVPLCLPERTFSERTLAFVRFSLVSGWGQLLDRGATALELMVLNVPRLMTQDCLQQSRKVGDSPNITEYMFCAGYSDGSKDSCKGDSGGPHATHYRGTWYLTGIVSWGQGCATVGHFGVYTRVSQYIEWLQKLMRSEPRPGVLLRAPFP

[11] = Permeability across Caco-2 cells; format: ADME, cell-based; conditions: human, read-out: permeability
Plasma kallikrein = Plasma kallikrein (Homo sapiens, UniProt P03952); experiment: Inhibition of human plasma kallikrein; format: cell-free
Sequence of Plasma kallikrein (P03952 20-390 limits assumed): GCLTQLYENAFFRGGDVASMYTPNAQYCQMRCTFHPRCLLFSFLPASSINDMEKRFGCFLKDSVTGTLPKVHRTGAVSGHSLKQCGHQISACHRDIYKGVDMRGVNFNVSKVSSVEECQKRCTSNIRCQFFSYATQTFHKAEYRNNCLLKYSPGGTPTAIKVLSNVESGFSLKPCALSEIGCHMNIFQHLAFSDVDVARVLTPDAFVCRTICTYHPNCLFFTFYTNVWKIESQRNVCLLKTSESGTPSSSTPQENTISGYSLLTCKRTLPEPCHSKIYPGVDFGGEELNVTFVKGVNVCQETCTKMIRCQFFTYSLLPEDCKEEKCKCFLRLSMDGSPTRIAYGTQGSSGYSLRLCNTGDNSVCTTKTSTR
Sequence of Plasma kallikrein (P03952 391-638 limits assumed): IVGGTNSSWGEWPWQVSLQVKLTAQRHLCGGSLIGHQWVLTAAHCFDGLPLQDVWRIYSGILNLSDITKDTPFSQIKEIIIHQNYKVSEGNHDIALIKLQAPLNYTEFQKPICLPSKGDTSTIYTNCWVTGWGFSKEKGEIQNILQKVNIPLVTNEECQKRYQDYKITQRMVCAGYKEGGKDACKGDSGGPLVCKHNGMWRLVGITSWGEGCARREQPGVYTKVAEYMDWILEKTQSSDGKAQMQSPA

Sequence of Coagulation factor X (P00742 41-179 limits assumed): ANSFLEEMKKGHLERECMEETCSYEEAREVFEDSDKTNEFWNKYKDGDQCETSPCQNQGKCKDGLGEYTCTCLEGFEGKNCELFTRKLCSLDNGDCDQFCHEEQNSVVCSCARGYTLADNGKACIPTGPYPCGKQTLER
Sequence of Coagulation factor X (P00742 235-488 limits assumed): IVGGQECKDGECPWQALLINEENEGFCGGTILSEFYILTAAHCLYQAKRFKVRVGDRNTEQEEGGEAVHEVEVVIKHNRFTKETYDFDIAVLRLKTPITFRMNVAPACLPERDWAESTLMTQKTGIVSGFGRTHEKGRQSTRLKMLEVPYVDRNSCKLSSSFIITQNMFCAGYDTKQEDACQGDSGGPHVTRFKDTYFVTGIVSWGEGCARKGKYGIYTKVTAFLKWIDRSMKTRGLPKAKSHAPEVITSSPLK

Structure (SMILES)	Ki (Coagulation factor X) [nM]	IC50 [1] [nM]	also measured
O=C(N[C@H]1CN(C(=O)C2CC2)C[C@H]1NC(=O)c1ccc(Cl)s1)c1ccc(-n2ccccc2=O)cc1	2.1	> 100000	–
O=C(N[C@H]1CN(C(=O)c2ccccc2)C[C@H]1NC(=O)c1ccc(Cl)s1)c1ccc(-n2ccccc2=O)cc1	2.2	> 100000	–
COCC(=O)N1C[C@H](NC(=O)c2ccc(-n3ccccc3=O)cc2)[C@H](NC(=O)c2ccc(Cl)s2)C1	0.36	> 100000	–
COCCOC(=O)N1C[C@H](NC(=O)c2ccc(-n3ccccc3=O)cc2)[C@H](NC(=O)c2ccc(Cl)s2)C1	0.93	> 100000	–
CS(=O)(=O)N1C[C@H](NC(=O)c2ccc(-n3ccccc3=O)cc2)[C@H](NC(=O)c2ccc(Cl)s2)C1	0.44	> 100000	CL (Liver microsomes): 0 nmol/mg/min
CC(C)S(=O)(=O)N1C[C@H](NC(=O)c2ccc(-n3ccccc3=O)cc2)[C@H](NC(=O)c2ccc(Cl)s2)C1	1.7	> 100000	–
CN(C)C(=O)N1C[C@H](NC(=O)c2ccc(-n3ccccc3=O)cc2)[C@H](NC(=O)c2ccc(Cl)s2)C1	0.56	> 100000	CL (Liver microsomes): 0 nmol/mg/min
O=C(N[C@H]1CNC[C@H]1NC(=O)c1ccc(Cl)s1)c1ccc(-n2ccccc2=O)cc1	9.5	> 100000	CL (Liver microsomes): 0 nmol/mg/min
CCC(=O)N1C[C@H](NC(=O)c2ccc(-n3ccccc3=O)cc2)[C@H](NC(=O)c2ccc(Cl)s2)C1	2	> 100000	–
CC(C)(C)C(=O)N1C[C@H](NC(=O)c2ccc(-n3ccccc3=O)cc2)[C@H](NC(=O)c2ccc(Cl)s2)C1	1.7	> 100000	–
CC(C)C(=O)N1C[C@H](NC(=O)c2ccc(-n3ccccc3=O)cc2)[C@H](NC(=O)c2ccc(Cl)s2)C1	1.3	> 100000	CL (Liver microsomes): 0 nmol/mg/min
O=C(N[C@H]1CN(C(=O)OCC2c3ccccc3-c3ccccc32)C[C@H]1NC(=O)c1ccc2c(Cl)c[nH]c2c1)c1ccc(-n2ccccc2=O)cc1	163	> 100000	–
CCS(=O)(=O)N1C[C@H](NC(=O)c2ccc(-n3ccccc3=O)cc2)[C@H](NC(=O)c2ccc(Cl)s2)C1	0.64	> 100000	Ki (Prothrombin): 3950 nM; Ki [2]: > 20000 nM; Ki [3]: > 21000 nM; Ki [4]: > 14000 nM; Ki (Trypsin): > 5000 nM; clearance [5]: 25 mL/min/kg; CL (Liver microsomes): 0 nmol/mg/min; half-life [6]: 0.7 h; half-life [7]: 1.3 h; bioavailability [8]: 16%; Ki (Coagulation factor XI): 6680 nM; Papp [11]: < 1.5 ×10⁻⁶ cm/s; Vd [9]: 1.1 L/kg; Ki (Plasma kallikrein): > 10800 nM; Ki (Plasminogen): > 22000 nM; Ki [10]: > 21000 nM; Ki (Coagulation factor VII): > 11000 nM
CNC(=O)N1C[C@H](NC(=O)c2ccc(-n3ccccc3=O)cc2)[C@H](NC(=O)c2ccc(Cl)s2)C1	1.1	> 100000	CL (Liver microsomes): 0 nmol/mg/min
COC(=O)N1C[C@H](NC(=O)c2ccc(-n3ccccc3=O)cc2)[C@H](NC(=O)c2ccc(Cl)s2)C1	0.74	> 100000	CL (Liver microsomes): 0 nmol/mg/min
O=C(N[C@H]1CN(C(=O)N2CCCC2)C[C@H]1NC(=O)c1ccc(Cl)s1)c1ccc(-n2ccccc2=O)cc1	1.7	> 100000	–

The next lines start with results.

Ki (Coagulation factor X) [nM]	Structure (SMILES)	IC50 [1] [nM]	also measured
0.21	O=C(N[C@@H]1Cc2ccccc2[C@@H]1NC(=O)c1ccc2c(Cl)c[nH]c2c1)c1ccc(-n2ccccc2=O)cc1	–	–
230	O=C(N[C@@H]1Cc2ccccc2[C@@H]1NC(=O)c1ccc(Cl)s1)c1ccc(-n2ccccc2=O)cc1	–	–
27	O=C(N[C@H]1Cc2ccccc2[C@H]1NC(=O)c1ccc(Cl)s1)c1ccc(-n2ccccc2=O)cc1	–	–
10900	O=C(N[C@@H]1c2ccccc2C[C@@H]1NC(=O)c1ccc(Cl)s1)c1ccc(-n2ccccc2=O)cc1	–	–
1	O=C(N[C@@H]1Cc2ccccc2[C@@H]1NC(=O)c1ccc(-n2ccccc2=O)cc1)c1ccc2c(Cl)c[nH]c2c1	–	–
0.53	COC(=O)[C@H]1C[C@H](NC(=O)c2ccc(-n3ccccc3=O)cc2)[C@H](NC(=O)c2ccc(Cl)s2)C1	–	–
2.1	CN(C)C(=O)[C@H]1C[C@H](NC(=O)c2ccc(-n3ccccc3=O)cc2)[C@H](NC(=O)c2ccc(Cl)s2)C1	–	–
2.6	O=C(N[C@H]1COC[C@H]1NC(=O)c1ccc(Cl)s1)c1ccc(-n2ccccc2=O)cc1	–	Ki (Prothrombin): > 12000 nM; Ki [2]: > 20000 nM; Ki [3]: > 21000 nM; Ki [4]: > 14000 nM; Ki (Trypsin): > 5000 nM; clearance [5]: 26.7 mL/min/kg; CL (Liver microsomes): 0.031 nmol/mg/min; half-life [6]: 1.2 h; half-life [7]: 1.2 h; bioavailability [8]: 97%; Ki (Coagulation factor XI): > 11000 nM; Vd [9]: 1 L/kg; Ki (Plasminogen): > 22000 nM; Ki [10]: > 21000 nM; Ki (Coagulation factor VII): > 11000 nM
2.6	O=C(N[C@H]1COC[C@H]1NC(=O)c1ccc2c(Cl)c[nH]c2c1)c1ccc(-n2ccccc2=O)cc1	–	–
18	O=C(N[C@H]1CNC[C@H]1NC(=O)c1ccc2c(Cl)c[nH]c2c1)c1ccc(-n2ccccc2=O)cc1	–	–
3.9	CC(=O)N1C[C@H](NC(=O)c2ccc(-n3ccccc3=O)cc2)[C@H](NC(=O)c2ccc3c(Cl)c[nH]c3c2)C1	–	–
2.8	CCOC(=O)N1C[C@H](NC(=O)c2ccc(-n3ccccc3=O)cc2)[C@H](NC(=O)c2ccc3c(Cl)c[nH]c3c2)C1	–	–
4.5	O=C(N[C@H]1CN(C(=O)OCC2c3ccccc3-c3ccccc32)C[C@H]1NC(=O)c1ccc(Cl)s1)c1ccc(-n2ccccc2=O)cc1	–	–
0.84	O=C(N[C@H]1Cc2ccccc2[C@H]1NC(=O)c1ccc2c(Cl)c[nH]c2c1)c1ccc(-n2ccccc2=O)cc1	–	–
0.39	COC(=O)C1C[C@H](NC(=O)c2ccc(-n3ccccc3=O)cc2)[C@H](NC(=O)c2ccc(Cl)s2)C1 (stereo partly specified)	–	–
7.9	O=C(N[C@H]1Cc2ccccc2[C@H]1NC(=O)c1ccc(-n2ccccc2=O)cc1)c1ccc2c(Cl)c[nH]c2c1	–	–
1.9	O=C(N[C@H]1C[C@H](C(=O)O)C[C@H]1NC(=O)c1ccc(Cl)s1)c1ccc(-n2ccccc2=O)cc1	–	Ki (Prothrombin): > 12000 nM; Ki [2]: > 20000 nM; Ki [3]: > 21000 nM; Ki [4]: > 14000 nM; Ki (Trypsin): > 5000 nM; Ki (Coagulation factor XI): > 11000 nM; Ki (Plasma kallikrein): > 6000 nM; Ki (Plasminogen): > 22000 nM; Ki [10]: > 21000 nM; Ki (Coagulation factor VII): > 11000 nM
1.6	O=C(N[C@H]1C[C@H](C(=O)NC2CC2)C[C@H]1NC(=O)c1ccc(Cl)s1)c1ccc(-n2ccccc2=O)cc1	–	–
3	COC(=O)C1C[C@H](NC(=O)c2ccc(-n3ccccc3=O)cc2)[C@H](NC(=O)c2ccc3c(Cl)c[nH]c3c2)C1 (stereo partly specified)	–	–
2.9	COCCNC(=O)[C@H]1C[C@H](NC(=O)c2ccc(-n3ccccc3=O)cc2)[C@H](NC(=O)c2ccc(Cl)s2)C1	–	–
1.6	O=C(N[C@H]1C[C@H](C(=O)N2CCOCC2)C[C@H]1NC(=O)c1ccc(Cl)s1)c1ccc(-n2ccccc2=O)cc1	–	–
